Where two headings read alike, the source gives them in different places.
Columns and labels:
HhC [1] = target: T1, HhC (Drosophila melanogaster, UniProt Q02936); type: binding; details: HhC 5 μM, tSP 10 μM, competitor 200 μM
T1 sequence (Q02936 258-471 limits assumed): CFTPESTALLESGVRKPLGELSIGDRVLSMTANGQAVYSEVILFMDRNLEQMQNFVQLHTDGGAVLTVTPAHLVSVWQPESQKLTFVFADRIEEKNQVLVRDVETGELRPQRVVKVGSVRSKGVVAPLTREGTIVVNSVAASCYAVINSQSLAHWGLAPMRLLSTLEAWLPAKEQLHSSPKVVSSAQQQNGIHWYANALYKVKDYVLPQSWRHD
Procedure, shortened: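 HhC at 5 μM with diazirine-bearing sterol probe tSP and 50 μM azide-linked fluorophore. Saturating cholesterol or test compound added as competitor. UV photolysis. Labeling read by SDS-PAGE with fluorescent gel imaging. Coomassie stain for total HhC.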

[2] = target: T2, Drosophila melanogaster HhC (Drosophila melanogaster, UniProt Q02936); details: read-out: KM as HhC substrate; cited from earlier work
T2 sequence (Q02936 258-471 limits assumed): T1 sequence (Q02936 258-471 limits assumed)

[3] = target: T2, Drosophila melanogaster HhC; experiment: Cholesterolysis kinetics; type: biochemical; details: C−H−Y
HhC [4] = target: T1, HhC; experiment: MS/MS mapping of tSP binding site on HhC/tSP adduct; details: product form of HhC, preliminary MS/MS

| Compound | effect on active-site photolabeling of HhC by tSP (HhC [1]) | Km [2] [µM] | kmax as HhC substrate ([3]; no inhibitor) [s⁻¹] | site of probe attachment on HhC (HhC [4]) | difference in kmax/KM compared with cholesterol [3] [fold] | Km ([3]; read-out: KM as HhC substrate, no inhibitor) [µM] |
| --- | --- | --- | --- | --- | --- | --- |
| CC(C)CCC[C@@H](C)[C@H]1CC[C@H]2[C@@H]3CC=C4C[C@@H](O)CC[C@]4(C)[C@H]3CC[C@]12C [cholesterol] | competitively blocks | 1.5 | 0.0019 | – | – | – |
| C#CCCCCOC(=O)CC[C@@H](C)[C@H]1CCC2C3CC4(N=N4)[C@H]4C[C@@H](O)CC[C@]4(C)C3CC[C@@]21C (stereo partly shown) [tSP] | – | – | 0.0042 | EQLHSSPK (HhC residues 174−181) | < 2 | 6.8 |
